# Experimental data reported in ChEMBL document CHEMBL5154924, “Discovery of In Vivo Active Sphingosine-1-phosphate Transporter (Spns2) Inhibitors” (J Med Chem, 2022).
# Activity calls are given as the source filed them. The calls are words filed in the database; no cut-off is given here.
# Target: T1, Sphingosine-1-phosphate transporter SPNS2 (Mus musculus, UniProt Q91VM4)
# T1 sequence (Q91VM4 whole entry): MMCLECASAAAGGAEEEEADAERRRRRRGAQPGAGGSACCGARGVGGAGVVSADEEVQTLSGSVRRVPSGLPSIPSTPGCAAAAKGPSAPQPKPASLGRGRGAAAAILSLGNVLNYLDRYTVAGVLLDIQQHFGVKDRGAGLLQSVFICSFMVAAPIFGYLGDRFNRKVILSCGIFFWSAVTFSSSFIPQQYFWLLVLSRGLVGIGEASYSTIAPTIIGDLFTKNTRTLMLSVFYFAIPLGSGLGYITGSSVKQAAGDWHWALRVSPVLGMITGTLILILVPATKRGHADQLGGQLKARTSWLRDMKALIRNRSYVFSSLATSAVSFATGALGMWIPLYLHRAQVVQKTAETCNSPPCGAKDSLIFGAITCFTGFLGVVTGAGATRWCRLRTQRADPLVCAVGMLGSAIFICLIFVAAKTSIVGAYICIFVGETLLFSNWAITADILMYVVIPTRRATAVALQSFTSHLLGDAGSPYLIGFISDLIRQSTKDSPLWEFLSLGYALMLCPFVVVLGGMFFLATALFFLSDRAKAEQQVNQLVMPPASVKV
# Assay: (§1) Inhibition of mouse Spns2 transfected in human HeLa cells by measuring S1P release by LC/MS analysis
# Type: cell-based
# Conditions: not given
# In short: (§2)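 Mouse Spns2-transfected HeLa cells (G418-selected) held 18–20 h in RPMI 1640/0.2% fatty acid-free BSA containing 1 mM 4-deoxypyridoxine, 2 mM NaF and 0.2 mM Na₃VO₄ across a compound concentration series. Released S1P quantified by LC-MS/MS with d₇-S1P internal standard; IC50 calculated from the concentration–effect curve.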
row,IC50,Structure (SMILES)
1,1.93 µM,CCCCCCCCCCc1ccc(-c2noc(CCCN)n2)cc1.Cl

# Target: T2, Sphingosine-1-phosphate transporter SPNS2 (Mus musculus) (UniProt Q91VM4)
# T2 sequence (whole entry): T1 sequence (Q91VM4 whole entry)
# Assay: as §1
# Type: cell-based
# Conditions: dose <= 5.0 µM, DDE = dose-dependent effect
# In short: as §2
row,inhibition,Structure (SMILES)
1,Dde,CCCCCCCCCCc1ccc(-c2noc(CCCN)n2)cc1.Cl

# Test system: Mus musculus
# Assay: In vivo inactivation of Spns2 gene in C57BL/6j mouse assessed as decrease in circulating lymphocytes at 20 mg/kg, ip measured after 4 hrs by blood analyzer
# Type: functional, organism-based
# Conditions: not given
# In short: (§3)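 Blood drawn 4 h postdose. Lymphocytes counted from 20 μL blood on a haematology analyzer; plasma S1P quantified by LC-MS/MS. Compared with vehicle-treated controls by t-test.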
row,Structure (SMILES),inhibition
1,CCCCCCCCCCc1ccc(-c2noc(CCCN)n2)cc1.Cl,Active

# Test system: not listed separately
# Assay: Drug concentration in Sprague-Dawley rat plasma at 10 mg/kg, ip at 2 hrs by LC-MS/MS analysis
# Type: ADME, organism-based
# Conditions: not given
# In short: (§4)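 Single intraperitoneal dose to 4-week-old male rats (n = 4); vehicle 36.1% PEG400/9.1% ethanol/4.6% Solutol/50% H₂O. Tail-nick whole blood (ca. 70 μL) collected at 0, 0.5, 1, 2, 4, 6 and 24 h postdose. Plasma drug levels quantified by LC-MS/MS with an internal standard.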
row,concentration at 2 h,Structure (SMILES)
1,5 µM,CCCCCCCCCCc1ccc(-c2noc(CCCN)n2)cc1.Cl

# Organism: Mus musculus
# Assay: Selectivity ratio of IC50 for mouse SphK1 to recombinant mouse Snps2
# Conditions: not given
row,Ratio IC50,Structure (SMILES)
1,15,CCCCCCCCCCc1ccc(-c2noc(CCCN)n2)cc1.Cl

# Target: Sphingosine kinase 1 (Mus musculus, UniProt Q8CI15)
# Assay: Inhibition of recombinant mouse SphK1 transfected in HEK293T cells using D-erythro-sphingosine measured after 20 mins in presence of gamma-[p32]-ATP by autoradiography and liquid scintillation counting method
# Type: cell-based
# Conditions: not given
# Chain of Sphingosine kinase 1 (Q8CI15 whole entry): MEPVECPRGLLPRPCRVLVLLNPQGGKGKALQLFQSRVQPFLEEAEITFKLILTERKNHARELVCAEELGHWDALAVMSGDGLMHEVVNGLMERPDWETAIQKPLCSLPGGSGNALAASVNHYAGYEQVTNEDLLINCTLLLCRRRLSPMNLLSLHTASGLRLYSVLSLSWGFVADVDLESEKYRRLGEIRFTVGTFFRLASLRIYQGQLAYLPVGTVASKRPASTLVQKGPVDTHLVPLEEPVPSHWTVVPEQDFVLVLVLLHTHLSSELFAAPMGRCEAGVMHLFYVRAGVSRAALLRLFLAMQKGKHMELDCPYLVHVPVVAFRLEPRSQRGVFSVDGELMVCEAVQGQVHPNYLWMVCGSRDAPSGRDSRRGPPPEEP
row,IC50,Structure (SMILES)
1,≥ 30 µM,CCCCCCCCCCc1ccc(-c2noc(CCCN)n2)cc1.Cl

# Target: T2, Sphingosine-1-phosphate transporter SPNS2 (Mus musculus)
# Assay: Inhibition of mouse Spns2 transfected in human HeLa cells by measuring S1P release at 2 uM by LC/MS analysis relative to control
# Type: cell-based
# Conditions: not given
# In short: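 HeLa cells stably transfected with mouse Spns2 and selected with G418, grown to near confluence. Medium replaced with RPMI 1640/0.2% fatty acid-free BSA containing 1 mM 4-deoxypyridoxine, 2 mM NaF and 0.2 mM Na₃VO₄. Compound added to duplicate wells, incubated 18–20 h. Medium S1P measured by LC-MS/MS against d₇-S1P after TCA precipitation and methanol extraction. Inhibition expressed relative to no-inhibitor control.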
row,inhibition,Structure (SMILES)
1,21%,CCCCCCCCCCc1ccc(-c2noc(CC(O)CN3CCCC3)n2)cc1 (configuration not stated)
2,61%,CCCCCCCCCCc1ccc(-c2noc(CC(O)CN(C)C)n2)cc1 (configuration not stated)
3,0%,CCCCCCCCCCc1ccc(-c2noc(CC(O)CN3CCOCC3)n2)cc1 (configuration not stated)
4,55%,CCCCCCCCCCc1ccc(-c2noc(CCCCN)n2)cc1
5,2%,CCCCCCCCCCc1ccc(-c2noc(CCCN3CCOCC3)n2)cc1
6,49%,CCCCCCCCCCCc1ccc(-c2noc(CCCN)n2)cc1
7,44%,CCCCCCCCCCc1ccc(-c2noc(C[C@@H]3CCNC3)n2)cc1
8,5%,CCCCCCCCCCc1ccc(-c2noc(CC[C@@H](N)C(=O)O)n2)cc1
9,5%,CCCCCCCCCCc1ccc(-c2noc(CC(O)CNCC)n2)cc1 (configuration not stated)
10,0%,CCCCCCCCCCc1ccc(-c2noc(CCCN3CCCCC3)n2)cc1
11,63%,CCCCCCCCCCc1ccc(-c2noc(CC3CNC3)n2)cc1
12,59%,CCCCCCCCCCc1ccc(-c2noc(CC(O)CN)n2)cc1 (configuration not stated)
13,19%,CCCCCCCCCCc1ccc(-c2noc(CN3CCNCC3)n2)cc1
14,61%,CCCCCCCCCc1ccc(-c2noc(CCCN)n2)cc1
15,45%,CCCCCCCCCCc1ccc(-c2noc(CCCNC)n2)cc1
16,3%,CCCCCCCCCCc1ccc(-c2noc(CCCN3CCCC3)n2)cc1
17,67%,CCCCCCCCCCc1ccc(-c2noc(CCCN)n2)cc1.Cl
18,62%,CCCCCCCCCCc1ccc(-c2noc(CN)n2)cc1
19,0%,CCCCCCCCCCc1ccc(-c2noc(CC(CN)OC(C)=O)n2)cc1 (configuration not stated)
20,2%,CCCCCCCCCCc1ccc(-c2noc(CC(O)CN3CCCCC3)n2)cc1 (configuration not stated)
21,59%,CCCCCCCCCCc1ccc(-c2noc(CCN)n2)cc1

# Second part, the compound before the results:
row,Structure (SMILES),inhibition
1,CCCCCCCC(=O)NCc1ccc(-c2noc(CCCN)n2)cc1,11%
2,CCCCCCCCCOc1ccc(-c2noc(CCCN)n2)cc1C(F)(F)F,24%
3,CCCCCCCCNC(=O)c1ccc(-c2noc(CCCN)n2)cc1,0%
4,CCCCCCCCc1ccc(CCc2noc(CCCN)n2)cc1,40%
5,CCCCCCCCCCc1ccc(-c2noc([C@@H]3CC[C@H](N)C3)n2)cc1,38%
6,CCCCCCCCCCc1ccc(-c2noc(-c3cccc(CN)c3)n2)cc1,2%
7,CCCCCCCCCCc1ccc(-c2noc([C@H]3CCNC3)n2)cc1,26%
8,CCCCCCCCCCc1cccc(-c2noc(CCCN)n2)c1,26%
9,CCCCCCCOc1ccc2cc(-c3noc(CCCN)n3)ccc2c1,8%
10,CCCCCCc1ccc(-c2noc(CCCN)n2)cc1,55%
11,CCCCCCCCCCc1ccc(-c2noc(CCCN(C)C)n2)cc1,8%
12,CCCCCCCCCCc1ccc(-c2noc([C@H]3CCCN3)n2)cc1,12%
13,CCCCCCCCCCc1ccc(-c2noc(C3CCNCC3)n2)cc1,66%
14,CCCCCCCCCCc1ccc(-c2cnn(CCCN)c2)cc1,50%
15,CCCCCCCCCCc1ccc(-c2ccnn2CCCN)cc1,45%
16,CCCCCCCCCCc1ccc(-c2noc([C@@H](N)CCN)n2)cc1,14%
17,CCCCCCCCCOc1ccc(-c2noc(CCCN)n2)cc1F,50%
18,CCCCCCCCc1ccc(-c2noc(CCCN)n2)cc1,70%
19,CCCCCCCCCCc1ccc(-c2noc([C@@H](N)CCCN)n2)cc1,40%
20,CCCCCCCCCCc1ccc(-c2noc([C@@H]3CCNC3)n2)cc1,62%

row,Structure (SMILES),inhibition
1,CCCCCCCCCOc1ccc(-c2noc(CCCN)n2)cc1,49%
2,CCCCCCCCCCc1ccc(-c2nnc(CCCN)o2)cc1,59%
3,CCCCCCCCCCc1ccc(-c2cn(C)c(CCCN)n2)cc1,51%
4,CCCCCCCCCCc1ccc(-c2csc(CCCN)n2)cc1,45%
5,CCCCCCCCC(=O)Nc1ccc(-c2noc(CCCN)n2)cc1,35%
6,CCCCCCCCCCc1ccc(-c2noc([C@@H]3CCC[C@@H](N)C3)n2)cc1,13%
7,CCCCCCCCCc1ccc(Cc2noc(CCCN)n2)cc1,34%
8,CCCCCCCCCCc1ccc(-c2coc(CCCN)n2)cc1,49%
9,CCCCCCCCCCc1ccc(-c2noc(C(Cl)CCN)n2)cc1 (configuration not stated),5%
10,CCCCCCCCCCc1ccc(-c2ccn(CCCN)n2)cc1,44%
11,CCCCCCCCCCc1ccc(-c2noc([C@H]3CCC[C@@H](N)C3)n2)cc1,29%
12,CCCCCCCCCCc1ccc(-c2noc(C[C@H](C)N)n2)cc1,44%
13,CCCCCCCCCCc1ccc(-c2noc([C@H](CCCCN)NC(C)=O)n2)cc1,40%
14,CCCCCCCCCCc1ccc(-c2noc(C3CNC3)n2)cc1,65%
15,CCCCCCCc1ccc(-c2noc(CCCN)n2)cc1,52%
16,CCCCCCCCCCc1ccc(-c2noc([C@@H](N)CCCCN)n2)cc1,43%
17,CCCCCCCCCCc1ccc(-c2noc([C@H](N)CCCCN)n2)cc1,50%
18,CCCCCCCCCCc1ccc(-c2noc([C@@H]3CCCN3)n2)cc1,21%
19,CCCCCCCCCCc1ccc(-c2c[nH]c(CCCN)n2)cc1,63%

# Test system: not listed separately
# Assay: Drug concentration in Sprague-Dawley rat plasma at 10 mg/kg, ip at 24 hrs by LC-MS/MS analysis
# Type: ADME, organism-based
# Conditions: not given
# In short: as §4
row,concentration at 24 h,Structure (SMILES)
1,2 µM,CCCCCCCCCCc1ccc(-c2noc(CCCN)n2)cc1.Cl

# Target: T3, Sphingosine kinase 2 (Mus musculus, UniProt Q9JIA7)
# T3 sequence (Q9JIA7 whole entry): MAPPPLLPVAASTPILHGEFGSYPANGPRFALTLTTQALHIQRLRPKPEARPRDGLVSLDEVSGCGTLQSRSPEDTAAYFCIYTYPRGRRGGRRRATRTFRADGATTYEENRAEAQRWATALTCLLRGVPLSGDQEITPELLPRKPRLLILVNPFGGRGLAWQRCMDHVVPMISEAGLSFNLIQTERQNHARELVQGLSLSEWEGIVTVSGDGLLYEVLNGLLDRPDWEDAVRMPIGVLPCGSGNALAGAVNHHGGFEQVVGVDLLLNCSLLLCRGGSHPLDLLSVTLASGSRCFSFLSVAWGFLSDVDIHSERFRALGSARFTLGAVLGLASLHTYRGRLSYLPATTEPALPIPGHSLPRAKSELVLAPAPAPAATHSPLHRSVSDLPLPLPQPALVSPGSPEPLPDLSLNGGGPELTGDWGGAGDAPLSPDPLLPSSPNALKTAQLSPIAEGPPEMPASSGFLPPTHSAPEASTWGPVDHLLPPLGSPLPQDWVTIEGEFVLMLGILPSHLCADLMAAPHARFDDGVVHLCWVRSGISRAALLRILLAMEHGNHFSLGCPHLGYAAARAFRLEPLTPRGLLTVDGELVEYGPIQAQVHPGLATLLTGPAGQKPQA
# Assay: Inhibition of recombinant mouse SphK2 transfected in HEK293T cells using D-erythro-sphingosine measured after 20 mins in presence of gamma-[p32]-ATP by autoradiography and liquid scintillation counting method
# Type: cell-based
# Conditions: not given
# In short: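 Lysate of mouse SphK2 from baculovirus-infected Sf9 or transfected HEK293T cells (0.02–0.03 mg protein). Buffer: 20 mM Tris-Cl pH 7.4 with MgCl₂, phosphatase/protease inhibitors, 10% glycerol and 1 M KCl. Substrate 5 μM D-erythro-sphingosine, 10 μM γ-[³²P]ATP, compound 10–30,000 nM. Reaction run 20 min at 37 °C, then lipids extracted and separated by TLC. Product detected by autoradiography and quantified by scintillation counting; run in duplicate.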
row,IC50,Structure (SMILES)
1,30 µM,CCCCCCCCCCc1ccc(-c2noc(CCCN)n2)cc1.Cl

# Test system: not listed separately
# Assay: Half life in Sprague-Dawley rat plasma at 10 mg/kg, ip by LC-MS/MS analysis
# Type: ADME, organism-based
# Conditions: not given
# In short: as §4
row,half-life,Structure (SMILES)
1,> 8 h,CCCCCCCCCCc1ccc(-c2noc(CCCN)n2)cc1.Cl

# Organism: Mus musculus
# Assay: Selectivity ratio of IC50 for mouse SphK2 to recombinant mouse Snps2
# Conditions: not given
row,Ratio IC50,Structure (SMILES)
1,15,CCCCCCCCCCc1ccc(-c2noc(CCCN)n2)cc1.Cl

# Test system: Rattus norvegicus
# Assay: In vivo inactivation of Spns2 gene in Sprague-Dawley rat assessed as decrease in circulating lymphocytes at 10 mg/kg, ip measured upto 24 hrs by blood analyzer
# Type: functional
# Parameters: scale not given: the % may be the effect or the level left
# Conditions: not given
# In short: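 Male rats 4 weeks old (n = 4) received a single intraperitoneal dose in PEG400/ethanol/Solutol/water vehicle. Tail-nick blood sampled at 0, 0.5, 1, 2, 4, 6 and 24 h. Lymphocytes counted from 20 μL blood on a haematology analyzer; counts compared with time 0.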
row,Structure (SMILES),Activity
1,CCCCCCCCCCc1ccc(-c2noc(CCCN)n2)cc1.Cl,25%

# Test system: Mus musculus
# Assay: In vivo inactivation of Spns2 gene in C57BL/6j mouse assessed as decrease in plasma S1P at 20 mg/kg, ip measured after 4 hrs by LC-MS/MS analysis
# Type: functional, organism-based
# Conditions: not given
# In short: as §3
row,Structure (SMILES),inhibition
1,CCCCCCCCCCc1ccc(-c2noc(CCCN)n2)cc1.Cl,Active
